Only some compounds are listed: those with a hit (about 2.2% of all), similar ones and a draw of the others.
CHRM5 antagonist: blocks acetylcholine activation of human M5 receptor; AID 624040; 0.59% of 360,000 active; inhibition, % at 3 µM; P08912; CHO-hM5 cells, Fluo-8 calcium fluorescence, ACh EC80;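 active = inhibition above a per-plate cutoff, the mean of that plate's test compounds plus 3 SD, cut at about 27% in these data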;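 also: 0% = acetylcholine EC80 with DMSO and 100% = DMSO without agonist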
Target sequence (P08912 whole entry, looked up): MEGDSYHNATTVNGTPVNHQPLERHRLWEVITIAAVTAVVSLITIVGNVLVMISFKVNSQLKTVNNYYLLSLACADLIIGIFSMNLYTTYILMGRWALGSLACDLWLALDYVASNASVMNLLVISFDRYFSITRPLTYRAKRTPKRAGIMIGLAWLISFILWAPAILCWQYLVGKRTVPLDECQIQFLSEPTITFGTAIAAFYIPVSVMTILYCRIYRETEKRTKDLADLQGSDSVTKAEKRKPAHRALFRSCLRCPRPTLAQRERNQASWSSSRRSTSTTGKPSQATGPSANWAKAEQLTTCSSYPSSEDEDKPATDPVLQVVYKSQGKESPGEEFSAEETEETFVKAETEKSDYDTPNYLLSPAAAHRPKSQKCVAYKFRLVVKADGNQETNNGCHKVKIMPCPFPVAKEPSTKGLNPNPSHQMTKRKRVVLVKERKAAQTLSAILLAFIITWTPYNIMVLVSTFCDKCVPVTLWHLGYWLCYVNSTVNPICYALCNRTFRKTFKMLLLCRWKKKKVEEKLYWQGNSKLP
CHRM5 agonist: agonists of human muscarinic M5 receptor (CHRM5); P08912; CHO-K1 hM5 cells, Fluo-8 calcium fluorescence; 0% DMSO wells, 100% maximal acetylcholine response; activation, % at 3 µM; 0.19% of 360,000 active;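 active = activation above the run's mean over test compounds plus 3 SD, cut at about 23% in these data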;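 also: signal is peak over basal fluorescence ratio across the kinetic read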
CHRM1 agonist: activates human CHRM1 receptor. P11229. CHO-K1 hM1, Fluo-8 calcium fluorescence, agonist mode; 0% DMSO, 100% acetylcholine EC100. activation, % at 3 µM. 0.33% of 360,000 active. AID 588814;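 active = activation above the run's mean compound activation plus 3 SD, cut at about 16% in these data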;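 also: peak over basal fluorescence ratio within a 140 s kinetic read after compound addition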
M5 PAM: potentiates acetylcholine response at human M5 receptor; CHO-K1 hM5, Fluo-8 calcium, ACh EC20 PAM; 0% = ACh EC20, 100% = ACh EC100; activation, % at 3 µM; 0.3% of 360,000 active; AID 624038;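 active = activation above the run cutoff, the mean activation of all test compounds plus 3 SD, cut at about 18% in these data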
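system = human M5 receptor in CHO-K1 cells | compound = one concentration, 3 µM final (nominal) | schedule = Post-acetylcholine fluorescence recording 140 s | signal = Fluo-8 calcium dye fluorescence, kinetic read | benchmarks = low control EC20 acetylcholine (0%), high control EC100 acetylcholine (100%) | repeats = singlicate, one well per test compound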
M1 PAM: potentiates human M1 receptor response to acetylcholine. P11229. CHO-K1 hM1, Fluo-8 calcium fluorescence, ACh EC20; 0% = ACh EC20, 100% = maximal ACh. activation, % at 3 µM. 0.088% of 360,000 active. AID 588819; in the data active = activation above about 19%, passing the limit was not always enough
CHRM1 antagonist: antagonists of human M1 muscarinic receptor; 1.3% of 360,000 active; inhibition, % at 3 µM; P11229; CHO-K1 hM1, Fluo-8 calcium fluorescence, ACh EC80 antagonist; AID 588852;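 active = percent inhibition above its own plate's cutoff, namely the mean of that plate's compound wells plus 3 SD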;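 also: peak over basal fluorescence ratio during 140 s after agonist addition; 0% = ACh EC80 plus DMSO and 100% = DMSO alone without agonist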
An asterisk follows results filed as active; . = no result shown.

SMILES | CHRM5 antagonist | CHRM5 agonist | CHRM1 agonist | M5 PAM | M1 PAM | CHRM1 antagonist
OC(CCN1CCCCC1)(c1ccccc1)C1C[C@@H]2C=C[C@H]1C2 (stereo partly specified) | 98* | -1 | -9 | -18 | -26 | 99*
O=C(Nc1cccc(O)c1)c1cccc(S(=O)(=O)N2CCCC2)c1 | 2 | -3 | -7 | -4 | -5 | -16
CC1CCN(CCOc2ccc(C(=O)c3ccccc3)cc2)CC1 | 7 | -20 | -9 | -4 | -29 | 64*
COCCNc1nc(NCc2ccccc2)nc2ccsc12 | 97* | 82* | 79* | -22 | -33 | 100*
CC[N+](C)(C)CCN(Cc1ccc(Cl)cc1)c1ccccn1 | 47* | -5 | 15 | -23 | -13 | 80*
Cc1ccccc1Sc1ccc(N)cn1 | 23 | -3 | -4 | -8 | -26 | 59*
O=C(Nc1cccc(S(=O)(=O)N2CCCCC2)c1)c1ccccc1NS(=O)(=O)c1ccc(F)cc1 | 41* | 5 | 1 | -11 | -4 | 15
Cc1ccccc1-n1c(O)c(/C=N/N2CCCCC2c2cccnc2)c(=O)[nH]c1=O (stereo unspecified) | 2 | 12 | -3 | 29* | 10 | 1
COc1ccc(NC(=S)NCc2cccnc2)cc1OC | -11 | -1 | -5 | 20* | 4 | -5
CCC(C)Sc1cccc(-c2nc3ccc(C)cn3c2NCc2ccccc2)c1 (stereo unspecified) | 23 | 0 | -5 | -26 | -7 | 25
COc1cccc(C(c2nnnn2-c2c(C)cccc2C)N2CCN(C/C=C/c3ccccc3)CC2)c1OC (stereo unspecified) | 4 | -8 | -7 | -22 | -21 | -2
N#Cc1ccc(NC(=O)Nc2ccc(Oc3ccc(NC(=O)Nc4ccc(C#N)cc4)cc3)cc2)cc1 | 12 | 3 | 1 | -15 | 1 | 4
CC(=O)NC(=S)Nc1ccc(NC(=S)NC(=O)/C=C/c2ccco2)cc1 | 11 | 25* | 25* | 10 | 15 | -7
CCN(CC)S(=O)(=O)c1ccc(NC(=O)CCN2C(=O)C3CC=CCC3C2=O)cc1 (stereo unspecified) | -5 | 2 | -7 | -4 | 1 | -2
CCOc1ccc(N(CC(=O)N2CCN(Cc3ccccc3)CC2)S(C)(=O)=O)cc1 | 7 | -4 | -1 | 1 | 6 | -12
CCC(C)NCCOCCOc1cc(C)c(Cl)c(C)c1 (stereo unspecified) | 11 | -17 | -7 | 1 | -25 | 54*
CCOC(=O)Cc1csc(NC(=O)Nc2cccc(Cl)c2)n1 | 29* | 5 | 1 | -18 | -10 | 8
CCN(CC)CCC#CC(O)(c1ccccc1)c1ccccc1 | 99* | -8 | -11 | -18 | -27 | 99*
Cc1cc(C)c(-c2csc(NC(=O)c3cc([N+](=O)[O-])ccc3N3CCOCC3)n2)c(C)c1 | 23 | -10 | -10 | -20 | -30 | 59*
O=C(CO/N=C/c1ccccc1OC(F)F)NCc1ccco1 | -15 | 1 | -1 | 18 | 26* | -53
O=[N+]([O-])c1ccccc1NC1CCN(Cc2ccccc2)CC1 | 11 | -18 | -9 | -10 | -25 | 47*
CSC(=Nc1ccccc1)N=C(SCc1ccccc1)N(C)C | 16 | -5 | 2 | -5 | -25 | 49*
Cc1ccc2nc(/C(C#N)=C\c3cc(O)ccc3[N+](=O)[O-])[nH]c2c1 | -10 | 0 | -5 | 2 | 6 | 2
Cn1nc(C(C)(C)C)cc1NC(=O)Nc1cc(Cl)cc(Cl)c1 | 34* | 5 | 4 | -24 | -7 | 22
O=C(c1ccc(OC2CCN(CCCc3ccccc3)CC2)cc1)N1CCCC1 | 16 | -8 | -7 | -15 | -19 | 42*
SMILES | CHRM5 antagonist | CHRM5 agonist | CHRM1 agonist | M5 PAM | M1 PAM | CHRM1 antagonist
COc1ccc(NS(=O)(=O)c2ccc(N3CCCCC3)c(NC(=O)C(C)NC(N)=O)c2)cc1 (stereo unspecified) | 20 | -2 | -1 | -11 | 4 | 1
CN1/C(=C/C(=O)CSc2ccccc2C(=O)O)C(C)(C)c2ccccc21 | -1 | -2 | -6 | 6 | 7 | 2
CCCOc1ccc(C(=O)NNC(=S)NC(C)=O)cc1 | -4 | -4 | -3 | 8 | 12 | -1
Cc1ccc(-n2nc(C)cc2NC(=O)c2ccc(C)s2)cc1 | 20 | -12 | -8 | -14 | -17 | 21
O=[N+]([O-])c1ccccc1N(CC1CO1)S(=O)(=O)c1ccccc1 (stereo unspecified) | 22 | -3 | -5 | -7 | -2 | -7
COc1cc(N2CCCC2)c(OC)cc1/C=C1/NC(=S)NC1=O | 17 | 32* | 53* | -12 | -18 | 31
COc1cc(CN2CCNC(=O)C2CC(=O)N(C)Cc2ncc[nH]2)cc(OC)c1 (stereo unspecified) | -3 | -2 | -6 | 14 | 11 | -4
Cc1ccc(NC(=O)c2cc(S(=O)(=O)N(C)C)ccc2N2CCCC2)cc1S(=O)(=O)N(C)C | -3 | -5 | -7 | 8 | -21 | 32*
COc1ccc(C(=O)NCC(=O)OCC(=O)N2CCC(C)CC2)cc1OC | 9 | -1 | -2 | -3 | 1 | 3
C=CCOc1ccc(/C=C2\SC(=S)N(NS(=O)(=O)c3ccc(C)cc3)C2=O)cc1 | -1 | -1 | -4 | -2 | 4 | -3
OC(C#CCCN1CCCCC1)(c1ccccc1)c1ccccc1 | 100* | -20 | -3 | -32 | -27 | 99*
N#CC1=C(N)OC2=C(CC/C2=C\c2ccccc2)C1c1ccccc1 (stereo unspecified) | 10 | 2 | 18* | -13 | -10 | 31*
Nc1ncnc(N)c1NC(=O)c1ccc(OCc2ccccc2)cc1 | 2 | 0 | -3 | 1 | 2 | -13
COc1ccc(COc2ccccc2C(=O)NCc2ccccc2)cc1F | 28* | 4 | 1 | -19 | -17 | 27
CC(=O)SC1CC(=O)N(c2ccc(C(C)(C)C)cc2)C1=O (stereo unspecified) | 4 | 5 | -2 | -9 | -5 | 11
CCc1nc2ccc(C(=O)Nc3cccc(OC)c3)cn2c1N(C)Cc1ccc(OC)cc1 | 3 | 0 | -8 | -3 | 2 | -8
COc1ccc(OC)c(NC(=O)C(C#N)=Cc2ccco2)c1 | 7 | -4 | -4 | -3 | -4 | 1
CCOC(=O)/C(C#N)=C/c1c(N2CCN(Cc3ccc4c(c3)OCO4)CC2)nc2c(C)cccn2c1=O | 4 | 2 | -8 | 5 | -4 | 5

Compound activity (PubChem)
